Laboratory results as given in ChEMBL document CHEMBL1156262, “Substituted benzothiophene or benzofuran derivatives as a novel class of bone morphogenetic protein-2 up-regulators: synthesis, structure-activity relationships, and preventive bone loss efficacies in senescence accelerated mice (SAMP6) and ovariectomized rats” (J Med Chem, 2010).
The source made the active and inactive calls. The rule behind the calls is not given here.

Tests used:
[1] = Induction of BMP2 expression in mouse calcarial MC3T3-E1 cells stably transfected with mouse BMP2 promotor-luciferase assessed as upregulation rate at 4 uM; assay type: functional, cell-based
Summary of the method: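 Reporter assay in murine calvarial MC3T3-E1 cells stably carrying the mouse BMP-2 promoter fused to firefly luciferase (pGL4BMP-2). Cells grown in DMEM with 10% heat-inactivated FBS at 37 °C and 5% CO2. Test compounds at 4.0 μM; lovastatin at 0.4 μM as positive control; 0.1% DMSO as negative control. Up-regulation rate = (RLU of test − RLU of negative control)/RLU of negative control × 100.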

Mus musculus [2] = experiment: Induction of bone formation in SAMP6 mouse right femora assessed as trabecular formation surface percentage at 30 mg/kg/day, po measured after 3 months by bone histomorphometry; assay type: functional, Trabecula
Summary of the method: (§1)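 SAMP6 mice, 5 months old, n = 5 per group (3 male, 2 female), randomized by initial BMD. Given compound in 0.5% methylcellulose by gavage daily for 3 months. Proximal third of the right femur fixed in 4% paraformaldehyde, cut as undecalcified sections, and scored by image analysis for histomorphometry.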

Mus musculus [3] = experiment: Induction of bone formation in SAMP6 mouse right femora assessed as average osteoid width at 30 mg/kg/day, po measured after 3 months by bone histomorphometry; assay type: functional; summary of the method: as §1
[4] = Toxicity in po dosed Kunming mouse assessed as mortality treated for 3 days measured after 17 days; assay type: organism-based; conditions: in vivo
Summary of the method: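 Male and female Kunming mice (18-21 g), six per group (three males, three females), were dosed orally at 500 or 700 (mg/kg)/day for 3 days. They were closely watched for deaths over the 3 dosing days and the following 14 days (17 days in total).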

Mus musculus [5] = experiment: Induction of BMP2 expression in SAMP6 mouse cartilage cells at 30 mg/kg/day, po after 3 months by immunohistochemical analysis; assay type: functional, organism-based
Summary of the method: (§2)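 SAMP6 mice, 5 months old, male and female, n = 5 per group (3 male, 2 female). Dosed by gavage with compound suspended in 0.5% methylcellulose daily for 3 months; the vehicle group received methylcellulose only. Proximal third of the left femur fixed in 4% neutral paraformaldehyde for 24 h, decalcified in 10% EDTA at 4 °C for 4 weeks, then frozen-sectioned at 5 μm. Stained with rabbit polyclonal anti-BMP-2 and an alkaline phosphatase secondary. BMP-2-positive area was taken as a percentage of bone tissue area, averaged over five fields below the epiphyseal plate.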

Mus musculus [6] = experiment: Toxicity in SAMP6 mouse assessed as change in 24 hrs water consumption at 30 mg/kg/day, po after 3 months; assay type: organism-based; parameters: route oral; conditions: in vivo
Summary of the method: (§3)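 SAMP6 mice, n = 5 per group, dosed orally at 30 mg/kg/day in 0.5% methylcellulose for 3 months. Heart, liver, spleen, lung and kidney harvested, weighed and examined histologically. Organ/body weight indexes, body weight, and 24 h water and food intake (g/g body weight) compared with vehicle controls.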

Mus musculus [7] = experiment: Induction of bone mineral density in SAMP6 mouse assessed as spine BMD at 30 mg/kg/day, po measured after 3 months; assay type: functional
Summary of the method: (§4)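 SAMP6 mice, 5 months old, n = 5 per group, given compound in 0.5% methylcellulose by gavage daily. Dual-energy X-ray absorptiometry under pentobarbital anaesthesia (50 mg/kg ip), animals prone, at 0, 4, 8 and 12 weeks of treatment. Regions of interest were whole body, spine and left hind leg.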

Mus musculus [8] = experiment: Induction of bone mineral density in SAMP6 mouse assessed as whole body BMD at 30 mg/kg/day, po measured after 2 months; assay type: functional, organism-based; summary of the method: as §4
Mus musculus [9] = experiment: Toxicity in SAMP6 mouse assessed as pathological changes in kidney at 30 mg/kg/day, po after 3 months by histomorphology; assay type: organism-based; parameters: route oral; conditions: in vivo; summary of the method: as §3
Mus musculus [10] = experiment: Induction of BMP2 expression in SAMP6 mouse osteoblast at 30 mg/kg/day, po after 3 months by immunohistochemical analysis; assay type: functional, organism-based; summary of the method: as §2
Mus musculus [11] = experiment: Toxicity in SAMP6 mouse assessed as increase in body weight at 30 mg/kg/day, po after 3 months; assay type: organism-based; parameters: route oral; conditions: in vivo; summary of the method: as §3
Mus musculus [12] = experiment: Induction of bone mineral density in SAMP6 mouse assessed as whole body BMD at 10 mg/kg/day, po measured after 2 months; assay type: functional, organism-based; conditions: 30 mg/kg, in the assay text read “30 mg/kg/day” for “10 mg/kg/day”; summary of the method: as §4
Mus musculus [13] = experiment: Induction of bone mineral density in SAMP6 mouse assessed as left hind leg BMD at 30 mg/kg/day, po measured after 3 months; assay type: functional; summary of the method: as §4
Mus musculus [14] = experiment: Induction of bone mineral density in SAMP6 mouse assessed as whole body BMD at 30 mg/kg/day, po measured after 3 months; assay type: functional; summary of the method: as §4
Mus musculus [15] = experiment: Induction of BMP2 expression in SAMP6 mouse bone marrow stroma at 30 mg/kg/day, po after 3 months by immunohistochemical analysis; assay type: functional, organism-based; summary of the method: as §2
Mus musculus [16] = experiment: Induction of BMP2 expression in SAMP6 mouse osteoblast at 10 mg/kg/day, po after 3 months by immunohistochemical analysis; assay type: functional, organism-based; summary of the method: as §2
Mus musculus [17] = experiment: Toxicity in SAMP6 mouse assessed as pathological changes in spleen at 30 mg/kg/day, po after 3 months by histomorphology; assay type: organism-based; parameters: route oral; conditions: in vivo; summary of the method: as §3
Mus musculus [18] = experiment: Induction of bone formation in SAMP6 mouse right femora assessed as trabecular resorption surface percentage at 30 mg/kg/day, po measured after 3 months by bone histomorphometry; assay type: functional, Trabecula; summary of the method: as §1
Mus musculus [19] = experiment: Toxicity in SAMP6 mouse assessed as pathological changes in liver at 30 mg/kg/day, po after 3 months by histomorphology; assay type: organism-based; parameters: route oral; conditions: in vivo; summary of the method: as §3
Mus musculus [20] = experiment: Induction of bone mineral density in SAMP6 mouse assessed as spine BMD at 30 mg/kg/day, po measured last 2 months; assay type: functional, organism-based; summary of the method: as §4
Mus musculus [21] = experiment: Induction of bone mineral density in SAMP6 mouse assessed as whole body BMD at 10 mg/kg/day, po measured after 1 month; assay type: functional, organism-based; conditions: 30 mg/kg, in the assay text read “30 mg/kg/day” for “10 mg/kg/day”; summary of the method: as §4
Mus musculus [22] = experiment: Toxicity in SAMP6 mouse assessed as pathological changes in lung at 30 mg/kg/day, po after 3 months by histomorphology; assay type: organism-based; parameters: route oral; conditions: in vivo; summary of the method: as §3
Mus musculus [23] = experiment: Toxicity in SAMP6 mouse assessed as change in 24 hrs food consumption at 30 mg/kg/day, po after 3 months; assay type: organism-based; parameters: route oral; conditions: in vivo; summary of the method: as §3
Mus musculus [24] = experiment: Toxicity in SAMP6 mouse assessed as pathological changes in heart at 30 mg/kg/day, po after 3 months by histomorphology; assay type: organism-based; parameters: route oral; conditions: in vivo; summary of the method: as §3
Mus musculus [25] = experiment: Induction of bone formation in SAMP6 mouse right femora assessed as trabecular bone volume percentage at 30 mg/kg/day, po measured after 3 months by bone histomorphometry; assay type: functional, Trabecula; summary of the method: as §1

## CCOC(=O)c1ccc2sc(C(=O)/C=C/c3ccc(OC)cc3)cc2c1
[1]
  Activity: 1.7%

## CS(=O)(=O)CC(=O)c1cc2cc3c(cc2s1)OCO3
[1]
  Activity: -9.3%

## C[S+]([O-])CC(=O)c1cc2c(Cl)cccc2s1 (centres undefined)
[1]
  Activity: 18.5%

## CCOC(=O)c1cc2cc3c(cc2s1)OCO3
Mus musculus [2]
  Activity: 5.55%
Mus musculus [3]
  Activity: 5.76 µm
[4]
  LD50 at 408 h: > 500 mg/kg
Mus musculus [5]
  Activity: inactive
Mus musculus [6]
  Activity: Non-toxic
[1]
  Activity: 64.2%
Mus musculus [7]
  Activity: 0.091 g/cm2
Mus musculus [8]
  Activity: Active
Mus musculus [9]
  Activity: Non-toxic
Mus musculus [10]
  Activity: Active
Mus musculus [11]
  Activity: Non-toxic
Mus musculus [12]
  Activity: Active
Mus musculus [13]
  Activity: 0.053 g/cm2
Mus musculus [14]
  Activity: 0.072 g/cm2
Mus musculus [15]
  Activity: Active
Mus musculus [16]
  Activity: Active
Mus musculus [17]
  Activity: Non-toxic
Mus musculus [18]
  Activity: 6.45%
Mus musculus [19]
  Activity: Non-toxic
Mus musculus [20]
  Activity: Active
Mus musculus [21]
  Activity: Active
Mus musculus [22]
  Activity: Non-toxic
Mus musculus [23]
  Activity: Non-toxic
Mus musculus [24]
  Activity: Non-toxic
Mus musculus [25]
  Activity: 7.1%

## CCOC(=O)c1cc2cc(Cl)cc(Cl)c2o1
[1]
  Activity: -1.6%

## O=C(/C=C/c1ccccc1Cl)c1cc2ccccc2s1
[1]
  Activity: 2%

## CCOC(=O)c1cc2c(Cl)cccc2s1
[1]
  Activity: -0.6%

## CCOC(=O)c1cc2cccc(OC)c2o1
[1]
  Activity: 12.4%

## CCOC(=O)c1cc2cc(C(=O)OC)ccc2s1
[1]
  Activity: 49.8%

## O=C(/C=C/c1ccccc1Cl)c1cc2ccccc2o1
[1]
  Activity: 1.8%

## O=C(/C=C/c1ccccc1)c1cc2ccccc2s1
[1]
  Activity: 15.4%

## CCOC(=O)c1ccc2sc(C(=O)/C=C/c3ccccc3)cc2c1
[1]
  Activity: 12.6%

## CCOC(=O)c1ccc2sc(C(=O)/C=C/c3ccc(OC)c(OC)c3)cc2c1
[1]
  Activity: -9.6%

## COC(=O)c1ccc2sc(C(C)=O)cc2c1
[1]
  Activity: 41.4%

## CS(=O)(=O)CC(=O)c1cc2ccccc2s1
[1]
  Activity: 5.1%
